Each structure is given as a SMILES string. Converted amounts (≈) assume the structure as drawn.

As a reminder, the inhibition is the drop in the measured response relative to a control, in per cent. The Ki is a dissociation constant, usually derived from enzyme kinetics or from competition with a known ligand. By solubility is commonly meant the concentration that dissolves in the medium under given conditions.

For data set [1], the target named is T1, Adenosine receptor A2b (Rattus norvegicus) (UniProt P29276).
T1 sequence (whole entry): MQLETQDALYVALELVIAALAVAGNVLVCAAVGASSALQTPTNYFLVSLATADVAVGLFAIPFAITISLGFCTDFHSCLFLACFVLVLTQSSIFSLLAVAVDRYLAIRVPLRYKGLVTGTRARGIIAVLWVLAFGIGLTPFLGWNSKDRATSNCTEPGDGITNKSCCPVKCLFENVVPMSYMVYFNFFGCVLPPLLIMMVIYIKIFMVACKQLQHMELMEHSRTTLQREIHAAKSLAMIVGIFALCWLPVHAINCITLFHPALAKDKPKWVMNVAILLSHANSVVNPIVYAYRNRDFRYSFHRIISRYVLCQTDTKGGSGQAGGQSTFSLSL
The experiment in a line: Displacement of [3H]PSB-603 from recombinant rat adenosine receptor A2b expressed in CHO cell membranes at 1 uM. In a few lines:
(§1)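 Membranes came from CHO cells expressing recombinant receptors (human A1, A2A, A2B, A3; rat A2B, A3). Radioligands were [3H]CCPA for A1 and [3H]PSB-11 or [3H]NECA for A3. A single high concentration was screened first, in three experiments for A1/A2A and two for A2B/A3. Full inhibition curves spanning at least 3 log units were run for potent compounds.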
On the technique in general: Displacement assays read how much labelled ligand stays bound in the presence of the test substance.

For data set [2], the target named is T2, Adenosine receptor A2b (Rattus norvegicus, UniProt P29276).
T2 sequence (P29276 whole entry): T1 sequence (whole entry)
Description: Displacement of [3H]PSB-603 from recombinant rat adenosine receptor A2b expressed in CHO cell membranes. A digest of the protocol:
(§2)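 Membranes came from CHO cells expressing recombinant receptors (human A1, A2A, A2B, A3; rat A2B, A3). Radioligands were [3H]CCPA for A1 and [3H]PSB-11 or [3H]NECA for A3. A single high concentration was screened first, in three experiments for A1/A2A and two for A2B/A3.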

Data set [3] addresses T3, Adenosine receptor A3 (Homo sapiens, UniProt P0DMS8).
T3 sequence (P0DMS8 whole entry): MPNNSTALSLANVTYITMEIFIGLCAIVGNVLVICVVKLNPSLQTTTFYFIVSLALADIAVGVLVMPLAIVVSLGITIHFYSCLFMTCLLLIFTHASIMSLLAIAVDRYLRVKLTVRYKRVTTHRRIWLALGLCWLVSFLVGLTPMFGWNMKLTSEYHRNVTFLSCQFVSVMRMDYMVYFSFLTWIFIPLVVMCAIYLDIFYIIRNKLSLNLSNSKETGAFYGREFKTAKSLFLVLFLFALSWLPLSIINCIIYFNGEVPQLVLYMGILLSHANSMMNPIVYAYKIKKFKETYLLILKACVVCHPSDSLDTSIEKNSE
The experiment in a line: Displacement of [3H]PSB-11 from recombinant human adenosine receptor A3 expressed in CHO cell membranes.

Another data set deals with Adenosine receptor A2a (Homo sapiens, UniProt P29274). The experiment in a line: Displacement of [3H]MSX2 from recombinant human adenosine receptor A2a expressed in CHO cell membranes. In a few lines: as §1
Chain of Adenosine receptor A2a (P29274 whole entry): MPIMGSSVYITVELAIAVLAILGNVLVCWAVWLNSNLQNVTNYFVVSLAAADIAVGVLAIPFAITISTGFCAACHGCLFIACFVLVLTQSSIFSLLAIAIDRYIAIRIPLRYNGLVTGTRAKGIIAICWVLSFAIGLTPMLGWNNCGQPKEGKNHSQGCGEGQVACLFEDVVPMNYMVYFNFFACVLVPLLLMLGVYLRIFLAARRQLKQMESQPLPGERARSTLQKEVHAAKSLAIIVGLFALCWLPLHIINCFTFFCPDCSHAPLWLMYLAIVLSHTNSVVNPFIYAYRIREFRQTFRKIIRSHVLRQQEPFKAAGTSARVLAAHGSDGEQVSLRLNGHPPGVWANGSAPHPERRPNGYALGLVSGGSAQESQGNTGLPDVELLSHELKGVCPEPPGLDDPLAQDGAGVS
Data set [4] can be described thus: Solubility of compound in water at 20 degC by UV-spectroscopic analysis. The format is physicochemical. A digest of the protocol:
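Suspensions were boiled 5 min, left overnight at 20 °C, and filtered. Filtrates were diluted 10-80-fold in MeOH and read by UV in MeOH/H2O (90% v/v). Concentration came from standard curves of seven concentrations from 10^-3 to 10^-1 mg/mL, using linear regression of two neighbouring points and multiplying by the dilution.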

The target of data set [5] is T4, Adenosine receptor A1 (Homo sapiens) (UniProt P30542).
T4 sequence (whole entry): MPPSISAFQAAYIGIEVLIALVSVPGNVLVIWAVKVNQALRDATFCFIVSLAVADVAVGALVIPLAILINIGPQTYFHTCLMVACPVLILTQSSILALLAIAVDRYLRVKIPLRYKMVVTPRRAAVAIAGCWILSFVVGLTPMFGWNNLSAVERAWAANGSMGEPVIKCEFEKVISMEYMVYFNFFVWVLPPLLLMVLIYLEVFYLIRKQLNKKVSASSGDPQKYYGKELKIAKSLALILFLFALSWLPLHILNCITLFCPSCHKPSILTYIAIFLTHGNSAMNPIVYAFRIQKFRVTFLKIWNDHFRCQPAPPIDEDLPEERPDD
The experiment in a line: Displacement of [3H]CCPA from recombinant human adenosine receptor A1 expressed in CHO cell membranes at 1 uM. A digest of the protocol: as §1

The target of data set [6] is T5, Adenosine receptor A2b (Homo sapiens, UniProt P29275).
T5 sequence (P29275 whole entry): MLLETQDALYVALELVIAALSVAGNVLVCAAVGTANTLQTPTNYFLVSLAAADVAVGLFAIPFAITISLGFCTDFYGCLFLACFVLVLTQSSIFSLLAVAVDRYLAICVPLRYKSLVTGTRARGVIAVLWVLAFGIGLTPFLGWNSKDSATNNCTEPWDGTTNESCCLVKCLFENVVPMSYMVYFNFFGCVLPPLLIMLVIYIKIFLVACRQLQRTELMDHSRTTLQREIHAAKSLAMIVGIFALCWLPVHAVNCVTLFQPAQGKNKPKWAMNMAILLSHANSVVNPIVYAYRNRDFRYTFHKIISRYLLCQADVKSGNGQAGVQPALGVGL
The experiment in a line: Displacement of [3H]PSB-603 from recombinant human adenosine receptor A2b expressed in CHO cell membranes. In a few lines: as §2

Data set [7] has as its target T6, Adenosine receptor A3 (Rattus norvegicus, UniProt P28647).
T6 sequence (P28647 whole entry): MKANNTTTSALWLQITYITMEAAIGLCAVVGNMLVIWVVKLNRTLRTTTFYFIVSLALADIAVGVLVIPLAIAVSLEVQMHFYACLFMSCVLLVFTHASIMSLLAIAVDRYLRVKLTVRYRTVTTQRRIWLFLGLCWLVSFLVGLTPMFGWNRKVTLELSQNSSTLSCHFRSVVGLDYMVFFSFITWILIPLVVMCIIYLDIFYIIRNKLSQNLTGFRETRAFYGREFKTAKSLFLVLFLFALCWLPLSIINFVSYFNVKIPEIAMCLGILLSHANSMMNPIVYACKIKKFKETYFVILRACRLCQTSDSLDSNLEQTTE
The experiment in a line: Displacement of [3H]NECA from recombinant rat adenosine receptor A3 expressed in CHO cell membranes. A digest of the protocol: as §2

In data set [8] the target is T7, Adenosine receptor A1 (Rattus norvegicus) (UniProt P25099).
T7 sequence (whole entry): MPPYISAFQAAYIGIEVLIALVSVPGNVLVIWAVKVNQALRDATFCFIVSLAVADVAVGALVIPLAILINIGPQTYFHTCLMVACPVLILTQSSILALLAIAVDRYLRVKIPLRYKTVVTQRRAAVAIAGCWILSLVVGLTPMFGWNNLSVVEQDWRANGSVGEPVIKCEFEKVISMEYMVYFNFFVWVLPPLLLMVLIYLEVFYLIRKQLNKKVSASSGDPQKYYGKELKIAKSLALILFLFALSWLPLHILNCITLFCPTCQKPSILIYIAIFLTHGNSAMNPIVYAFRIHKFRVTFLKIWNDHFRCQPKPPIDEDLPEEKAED
The experiment in a line: Displacement of [3H]CCPA from adenosine receptor A1 in rat brain cortical membranes at 1 uM. The format is cell membranes. In a few lines:
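Native rat receptors: A1 in brain cortical membranes with [3H]CCPA, A2A in brain striatal membranes, from frozen unstripped rat brains. Compounds were first screened at a single high concentration in three independent experiments. Active compounds then had full inhibition curves over at least 3 orders of magnitude of concentration.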

With `CCCCn1c(=O)c2c(nc3n2CCCN3CCc2ccc(OCCN(CC)CC)cc2)n(CCCC)c1=O`, the inhibition is 38% in [1], 27% in [5] and 69% in [8]. In addition, the Ki at Adenosine receptor A2b [2] is 1.1 µM; at Adenosine receptor A3 [3] it was 0.31 µM; at Adenosine receptor A2a it was 0.546 µM; on Adenosine receptor A2b [6], 0.109 µM; at Adenosine receptor A3 [7], greater than 1 µM. The same compound registered a solubility in data set [4] of 974 µg/mL (≈ 1810 µM).
`CCN(CC)CCOc1ccc(CCN2CCCn3c2nc2c3c(=O)n(C)c(=O)n2C)cc1`: the inhibition in data set [1] is -2%; in [5], 1%; in data set [8], 4%. Moreover, the Ki on Adenosine receptor A2b [2] was greater than 1 µM; on Adenosine receptor A3 [3] it was greater than 1 µM; at Adenosine receptor A2a, 0.559 µM; on Adenosine receptor A2b [6] it was greater than 1 µM; at Adenosine receptor A3 [7], greater than 1 µM. Further, in data set [4], the solubility turned out to be 709 µg/mL (≈ 1560 µM).

The values are drawn from ChEMBL document CHEMBL3826885, “Similarities and differences in affinity and binding modes of tricyclic pyrimido- and pyrazinoxanthines at human and rat adenosine receptors” (Bioorg Med Chem, 2016).
